Measurements: ChEMBL document CHEMBL1138348, “A p-[18F]fluoroethoxyphenyl bicyclic nucleoside analogue as a potential positron emission tomography imaging agent for varicella-zoster virus thymidine kinase gene expression” (J Med Chem, 2007)
pIC50: −log10 of the molar value.

Experiments:
[1] = Inhibition of Varicella zoster virus thymidine kinase; design: species or system Human alphaherpesvirus 3
In short: (§1)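 Purified recombinant VZV TK (7.75 ng), HSV-1 TK (226 ng) or human cytosolic TK-1 (455 ng) in 50 mM Tris-HCl pH 8.0, 2.5 mM MgCl2, 10 mM DTT, 2.5 mM ATP, 1 mg/mL BSA, 10 mM NaF, with 1 µM final [CH3-3H]dThd substrate. Incubated 30 min at 37 °C with varied compound concentrations; the reaction was linear over this time. Product bound on DE-81 filters, washed, and counted by liquid scintillation. Result reported as IC50.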

[2] = target: T1, Thymidine kinase, cytosolic (Homo sapiens, UniProt P04183); experiment: Inhibition of human cytosolic thymidine kinase 1; in short: as §1
T1 sequence (P04183 whole entry): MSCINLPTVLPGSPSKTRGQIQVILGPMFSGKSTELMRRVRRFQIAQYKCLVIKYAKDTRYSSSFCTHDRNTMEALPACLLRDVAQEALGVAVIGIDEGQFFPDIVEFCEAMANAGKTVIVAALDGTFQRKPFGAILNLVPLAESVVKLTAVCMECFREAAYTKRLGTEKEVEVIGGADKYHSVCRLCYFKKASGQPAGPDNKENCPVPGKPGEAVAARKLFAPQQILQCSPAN

[3] = Inhibition of HSV1 thymidine kinase; design: species or system Human alphaherpesvirus 1; in short: as §1

Row | SMILES | pIC50 [1] | pIC50 [2] | pIC50 [3]
1 | O=c1nc2oc(-c3ccc(O)cc3)cc2cn1[C@H]1C[C@H](O)[C@@H](CO)O1 | 6.40 | < 3.30 | < 3.30
2 | COc1ccc(-c2cc3cn([C@H]4C[C@H](O)[C@@H](CO)O4)c(=O)nc3o2)cc1 | 5.82 | < 3.30 | < 3.30
3 | O=c1nc2oc(-c3ccc(OCCF)cc3)cc2cn1[C@H]1C[C@H](O)[C@@H](CO)O1 | 5.38 | < 3.30 | < 3.30
